Data: PubChem BioAssay AID624073 (Broad Institute, 2012)
Active and inactive are the calls of the source.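 The calls were made as follows: active = fitted OD600 growth curve drops 35% below untreated wells at up to twice the top tested dose; inconclusive = flat curve with 30 to 70% drop, or poor fit; inactive = the rest, including rising growth signal.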

System: not listed separately
Experiment: P. aeruginosa PAK growth delay under chelation, dose response, whole organism, PAK strain, OD600, EDDHA, dry powder, set 3 (AID 624073)
Conditions: P. aeruginosa PAK growth with EDDHA, OD600, 28 h; at 100 µM (top of the series)
Outline: (§1)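 Compound: dose-response series, final compound range 100 µM down to 15 nM / Test system: Pseudomonas aeruginosa PAK wild-type strain, whole bacterial cells / Timing: 28 h exposure at 30 °C / Also added: iron chelator EDDHA at 2 µM in the medium / Buffer or medium: Succinate-based M9 minimal medium adjusted to pH 7.0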

Structure (SMILES)	activity change, negative = inhibition
COCCC(C#N)c1ccc(F)cc1 (stereo unspecified)	1.49% (inactive)
CCCCC(C#N)c1ccc(F)cn1 (stereo unspecified)	-13.8% (inactive)
COCCNC(C#N)c1ccc(Cl)cc1 (stereo unspecified)	-2.37% (inactive)

System: P. aeruginosa PAK growth with EDDHA, OD600, 28 h
Experiment: as above
Conditions: not given
Outline: as §1

Structure (SMILES)	AC35
N#CC(c1ccc(Cl)cc1)c1cccc(Cl)n1 (stereo unspecified)	40.9 µM
N#CC(c1ccc(Cl)cc1)c1ccc(Cl)cn1 (stereo unspecified)	87.7 µM
CCCCC(c1ccc(Cl)cc1)c1nn[nH]n1 (stereo unspecified)	> 100 µM (inactive)
N#CC(c1ccc(Cl)cc1)c1ncccc1Cl (stereo unspecified)	77.8 µM
N#CC(c1ccc(F)cc1)c1cccc(C(F)(F)F)n1 (stereo unspecified)	15.4 µM
N#CC(c1ccc(Cl)cc1)c1cccc(C(F)(F)F)n1 (stereo unspecified)	12.8 µM
N#CC(c1cccc(Cl)n1)c1ccc(Cl)cc1F (stereo unspecified)	47.5 µM
N#CC(c1cccc(C(F)(F)F)n1)c1ccc(Cl)cc1F (stereo unspecified)	13.7 µM
